Measured values reported in ChEMBL document CHEMBL4513216, “Probing the Open Global Health Chemical Diversity Library for Multistage-Active Starting Points for Next-Generation Antimalarials” (ACS Infect Dis, 2020).

Experiment: Toxicity liver stage against HepG2, at 10uM
Format: cell-based
Set-up: test concentration 10 uM, cell line HepG2-A16-CD81EGFP
Conditions: human, HepG2-A16-CD81EGFP cells; read-out: INHIBITION
How it was run: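 Uninfected HepG2-A16-CD81EGFP cells, 3 × 10^3 per well, 1536-well, plated on prespotted compound at 10 μM final, parasite-free screening media added to match infected plates; puromycin 10 μM positive, DMSO 0.5% negative; run in parallel with 48 h PbLuc assay at 37 °C, 5% CO2; viability by CellTiter-Glo luminescence, normalized to controls.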

| SMILES | cytotoxicity at 10 µM [%] |
| --- | --- |
| Fc1cnccc1CN1CCC2(CCN2c2ncccn2)C1 (stereo unspecified) | -111 |
| CCOCCNS(=O)(=O)c1ccc2c3c1CCCN3C(=O)CO2 | 7.9 |
| COc1cccc2[nH]cc(CCNC(=O)N3CCCC3CO)c12 (stereo unspecified) | -10.1 |
| Cn1cnc(CN2Cc3nccn3CC2c2ccccc2)c1 (stereo unspecified) | 2.98 |
| Cc1ccc(-c2nn(C)c(C(=O)O)c2Br)cc1 | -49.7 |
| O=C(Nc1ccccc1)c1ccc(NCc2ccccc2CO)nn1 | 4.34 |
| CCC(=O)N1CCC2(COCc3cnc(N4CCOCC4)nc32)C1 (stereo unspecified) | -66.2 |
| c1cc(CN2CCc3ncc(CN4CCOCC4)n3CC2)cs1 | -0.269 |
| Cn1cc(C(=O)N2CCOc3cc(F)ccc32)ccc1=O | -2.55 |
| CC(C)N(C)C(=O)c1ccc(CNc2cncc(Cl)n2)cc1 | 2.87 |
| Cc1ccc(C2(CN(C)Cc3c(C)nn(C)c3C)CCNCC2)nc1 | -0.44 |
| CCN1CCC[C@@H]1CNC(=O)c1cc(COc2ccccc2)[nH]n1 | 0.635 |
| FC(F)(F)Cn1ccnc1CNCCn1cccn1 | -6.4 |
| COc1cccc2c1CCC2NC(=O)NCc1csc(N(C)C)n1 (stereo unspecified) | -1.37 |
| COc1ccc(C(N)=O)cc1NCc1ncc(-c2cccs2)o1 | 8.2 |
| CC(Cc1ccco1)NS(=O)(=O)N1CCCCCC1 (stereo unspecified) | 2.29 |
| O=C(NCc1ccco1)N1CCN(Cc2ccc3c(c2)CCO3)CC1 | -2.83 |
| CN1CCCC1c1nccnc1-c1ccc(C(=O)O)cc1 (stereo unspecified) | 11 |
| CCCS(=O)(=O)N1CC[C@H]2O[C@@H](c3nc(C)no3)CC[C@H]21 | -2.48 |
| Cc1cc(C2CCCN2CCCS(=O)(=O)c2ccccc2)no1 (stereo unspecified) | -8.83 |
| Cc1noc(C)c1CN1CCc2ncnc(-c3ccncc3)c2CC1 | -87 |
| Cc1ncnc2c1CCN(CC1CCOC1)CC2 (stereo unspecified) | -67.2 |
| O=C(CNc1ccc(F)cc1OCC(F)(F)F)NCc1ccco1 | 7.35 |

| SMILES | cytotoxicity at 10 µM [%] |
| --- | --- |
| CCC(C)[C@H](NC(=O)c1cc(Br)ccc1-n1cnnn1)C(=O)OC (stereo partly specified) | 2.58 |
| CCN(C)C(=O)c1ccc(N2CCC(Oc3cccc(F)c3)CC2)nc1 | -23.7 |
| COc1ncc(NCc2csc(-c3ccco3)n2)cc1C(N)=O | -17.9 |
| Cc1ccc(CN2CCC[C@]3(C(=O)O)CN(C)C[C@@H]3C2)s1 | -106 |
| CNc1cc2c(nn1)CCN(C(=O)c1ccc(-n3cccn3)nc1)C2 | -4.78 |
| O=S(=O)(N1CCCCCC1)N1CCN(Cc2ccc(F)cc2Br)CC1 | -132 |
| CCCc1nn(C2CCCN(C(C)C)C2=O)c(=O)o1 (stereo unspecified) | -6.11 |
| CCC1CN(C(=O)c2cnc(-c3ccccc3)s2)CCO1 (stereo unspecified) | -2.63 |
| CSc1ccc(NC(=O)NCC(O)C(C)C)cc1F (stereo unspecified) | 6.93 |
| CN1C[C@H](COCC2CC2)[C@H]2CCN(Cc3ccco3)CC[C@H]2C1=O | -4.84 |
| COc1ccc(CN(C)C(=O)CN2CC(n3cccn3)C2)cc1F | -0.717 |
| Cc1nc2cc(=O)[nH]n2c(C)c1CC(=O)NC(C)C | 11.3 |
| CN(C)CCN(C)C(=O)NC1CCC(Oc2ccccc2C#N)CC1 (stereo unspecified) | -21.8 |
| CC(C)c1cc(C(=O)N2CCN(c3cccc(C(=O)O)c3)CC2)n(C)n1 | -2.95 |
| CCc1ccc(S(=O)(=O)Nc2cnc(N3CCOCC3)nc2)cc1 | -7.72 |
| Cc1ccc2nc(CN(Cc3ccc(C#N)cc3)C(C)C)cc(=O)n2c1 | 21.1 |
| CCC(=O)Nc1cccc(OCC(=O)N(C)Cc2ccon2)c1 | 5.37 |
| CCCC(=O)Nc1cnn(CC(=O)Nc2ccc(SC)cc2)c1 | -8.81 |
| CCc1nnc(CN(C)C(=O)CN2CC(c3ccccc3)CC2=O)o1 (stereo unspecified) | -2.96 |
| O=C(c1ccoc1)N1CCCn2nnc(COCC3CC3)c2C1 | -68.5 |
| Cn1cccc1C(=O)N1CCc2c(CNS(C)(=O)=O)cncc2C1 | 4.68 |
| Cc1cc(C2CCCN(Cc3nnc(Cc4ccccc4)o3)C2)n[nH]1 (stereo unspecified) | -5.78 |
| COC1CCN(C(=O)CCc2c(C)nc3ccnn3c2C)CC1 | -5.72 |
